Assay results taken from ChEMBL document CHEMBL2086281, “Design, synthesis and 3D-QSAR analysis of novel 2-hydrazinyl-4-morpholinothieno[3,2-d]pyrimidine derivatives as potential antitumor agents” (Eur J Med Chem, 2012).

Key:
MDA-MB-231 [1] = experiment: Cytotoxicity against human MDA-MB-231 cells assessed as growth inhibition after 72 hrs by MTT assay; type: functional, cell-based; conditions: MDA-MB-231, 72 h
Method in brief: (§1)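 Cells grown in MEM with 10% FBS. About 4×10^3 cells/well were pre-incubated for 24 h at 37 °C in 5% CO₂, then exposed to compound at the indicated final concentrations for 72 h. MTT was added to 5 µg/mL final for 4 h at 37 °C. Formazan was dissolved in DMSO and read at 492 nm, with 630 nm as reference. IC50 is the mean of three determinations.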

HT-29 [2] = experiment: Cytotoxicity against human HT-29 cells assessed as growth inhibition after 72 hrs by MTT assay; type: functional, cell-based; conditions: HT-29, 72 h; method in brief: as §1
NCI-H460 [3] = experiment: Cytotoxicity against human H460 cells assessed as growth inhibition after 72 hrs by MTT assay; type: functional, cell-based; conditions: NCI-H460, 72 h
Method in brief: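 Cells grown in MEM with 10% FBS. About 4×10^3 cells/well were pre-incubated for 24 h at 37 °C in 5% CO₂, then exposed to compound at the indicated final concentrations for 72 h. MTT was added to 5 µg/mL final for 4 h at 37 °C. IC50 is the mean of three determinations.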

NCI-H1975 = experiment: Cytotoxicity against human NCI-H1975 cells assessed as growth inhibition after 72 hrs by MTT assay; type: functional, cell-based; conditions: NCI-H1975, 72 h; method in brief: as §1
[4] = Cytotoxicity against human U87MG cells assessed as growth inhibition after 72 hrs by MTT assay; type: functional, cell-based, U-87MG ATCC; conditions: U-87 MG; method in brief: as §1
SGC-7901 = experiment: Cytotoxicity against human SGC7901 cells assessed as growth inhibition after 72 hrs by MTT assay; type: functional, cell-based; conditions: SGC-7901, 72 h; method in brief: as §1
HepG2 = experiment: Cytotoxicity against human HepG2 cells assessed as growth inhibition after 72 hrs by MTT assay; type: functional, cell-based; conditions: HepG2, 72 h; method in brief: as §1
MDA-MB-231 [5] = experiment: Ratio of GDC-0941 IC50 to compound IC50 for human MDA-MB-231 cells assessed as growth inhibition after 72 hrs by MTT assay; type: functional
NCI-H460 [6] = experiment: Ratio of GDC-0941 IC50 to compound IC50 for human H460 cells assessed as growth inhibition after 72 hrs by MTT assay; type: functional
NCI-H226 = experiment: Cytotoxicity against human NCI-H226 cells assessed as growth inhibition after 72 hrs by MTT assay; type: functional, cell-based; conditions: NCI-H226, 72 h; method in brief: as §1
A549 = experiment: Cytotoxicity against human A549 cells assessed as growth inhibition after 72 hrs by MTT assay; type: functional, cell-based; conditions: A549, 72 h; method in brief: as §1
HT-29 [7] = experiment: Ratio of GDC-0941 IC50 to compound IC50 for human HT-29 cells assessed as growth inhibition after 72 hrs by MTT assay; type: functional

Row | Compound | IC50 (MDA-MB-231 [1]) | IC50 (HT-29 [2]) | IC50 (NCI-H460 [3]; read-out: IC50) | IC50 (NCI-H1975) | IC50 (NCI-H460 [3]; read-out: pIC50 (converted)) | IC50 [4] | IC50 (SGC-7901) | IC50 (HepG2) | Ratio IC50 (MDA-MB-231 [5]) | Ratio IC50 (NCI-H460 [6]) | IC50 (NCI-H226) | IC50 (A549) | Ratio IC50 (HT-29 [7])
1 | NNc1nc(N2CCOCC2)c2sccc2n1 | 63.8 µM | 23.4 µM | 42.2 µM |  |  |  |  |  |  |  |  |  | 
2 | CC(C)(O)c1cc2nc(NN)nc(N3CCOCC3)c2s1 | > 100 µM | 56.2 µM | 29.7 µM |  |  |  |  |  |  |  |  |  | 
3 | C(=N\Nc1nc(N2CCOCC2)c2sccc2n1)/c1cn(Cc2ccccc2)c2ccccc12 | 12.4 µM | 4.7 µM | 1.41 µM | 42.7 µM | 1.41 µM | > 100 µM |  |  |  |  |  |  | 
4 | Clc1ccccc1Cn1cc(/C=N/Nc2nc(N3CCOCC3)c3sccc3n2)c2ccccc21 | > 100 µM | > 100 µM | 3.98 µM |  | 3.98 µM |  |  |  |  |  |  |  | 
5 | Clc1cccc(Cn2cc(/C=N/Nc3nc(N4CCOCC4)c4sccc4n3)c3ccccc32)c1 | 9.74 µM | 2.98 µM | 0.54 µM | > 100 µM | 0.537 µM | 5.96 µM |  |  |  |  |  |  | 
6 | Clc1ccc(Cn2cc(/C=N/Nc3nc(N4CCOCC4)c4sccc4n3)c3ccccc32)cc1 | 2.7 µM | 5.76 µM | 0.36 µM |  | 0.355 µM | 15.6 µM |  |  |  |  |  |  | 
7 | Fc1ccccc1Cn1cc(/C=N/Nc2nc(N3CCOCC3)c3sccc3n2)c2ccccc21 | 9.24 µM | 3.28 µM | 0.86 µM | > 100 µM | 0.871 µM | 22.6 µM |  |  |  |  |  |  | 
8 | Fc1cccc(Cn2cc(/C=N/Nc3nc(N4CCOCC4)c4sccc4n3)c3ccccc32)c1 | 1.11 µM | 0.39 µM | 0.23 µM | 19 µM | 0.224 µM | 12.6 µM | 0.8 µM | 1.1 µM | 66.5 | 3.8 | 0.91 µM | 8.7 µM | 1.7
9 | Fc1ccc(Cn2cc(/C=N/Nc3nc(N4CCOCC4)c4sccc4n3)c3ccccc32)cc1 | 12.3 µM | 1.79 µM | 0.41 µM | > 100 µM | 0.407 µM | 8.83 µM |  |  |  |  |  |  | 
10 | N#Cc1cccc(Cn2cc(/C=N/Nc3nc(N4CCOCC4)c4sccc4n3)c3ccccc32)c1 | 2 µM | 4.86 µM | 0.34 µM |  | 0.347 µM | 9.68 µM |  |  |  |  |  |  | 
11 | N#Cc1ccc(Cn2cc(/C=N/Nc3nc(N4CCOCC4)c4sccc4n3)c3ccccc32)cc1 | > 100 µM | 25.5 µM | 1.62 µM |  | 1.62 µM |  |  |  |  |  |  |  | 
12 | Clc1ccc(Cn2cc(/C=N/Nc3nc(N4CCOCC4)c4sccc4n3)c3ccccc32)c(Cl)c1 | > 100 µM | 46.5 µM | 5.77 µM |  | 5.75 µM |  |  |  |  |  |  |  | 
13 | Clc1cccc(Cl)c1Cn1cc(/C=N/Nc2nc(N3CCOCC3)c3sccc3n2)c2ccccc21 | 20.5 µM | 35.4 µM | 10.4 µM |  | 10.5 µM |  |  |  |  |  |  |  | 
14 | Clc1ccc(Cn2cc(/C=N/Nc3nc(N4CCOCC4)c4sccc4n3)c3ccccc32)cc1Cl | > 100 µM | 16.2 µM | 0.74 µM | > 100 µM | 0.741 µM | > 100 µM |  |  |  |  |  |  | 
15 | Cc1ccc(Cn2cc(/C=N/Nc3nc(N4CCOCC4)c4sccc4n3)c3ccccc32)cc1 | 9.73 µM | 3.31 µM | 0.83 µM | 33.1 µM | 0.832 µM | 4.97 µM |  |  |  |  |  |  | 
16 | CC(C)(C)c1ccc(Cn2cc(/C=N/Nc3nc(N4CCOCC4)c4sccc4n3)c3ccccc32)cc1 | 1.43 µM | 1.69 µM | 0.38 µM | 8 µM | 0.38 µM | 11.2 µM |  |  |  |  |  |  | 
17 | FC(F)(F)c1cccc(Cn2cc(/C=N/Nc3nc(N4CCOCC4)c4sccc4n3)c3ccccc32)c1 | 83.8 µM | 1.68 µM | 0.52 µM | 2.79 µM | 0.525 µM | 4.84 µM |  |  |  |  |  |  | 
18 | C(=N\Nc1nc(N2CCOCC2)c2sccc2n1)/c1nc2ccccc2n1Cc1ccccc1 | 21.3 µM | 1.08 µM | 25.6 µM |  | 25.7 µM |  |  |  |  |  |  |  | 
